PP5 inh: blocks human protein phosphatase 5 activity; purified PP5c, OMFP substrate fluorescence; inhibition, % at 6.7 µM; 0.18% of 320,000 active; AID 1987;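 active = inhibition above the campaign's mean inhibition across all tested compounds plus 3 SD, cut at about 9.5% in these data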;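 also: 0% = DMSO only and 100% = 100 µM cantharidin control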
PP1 inh: blocks human PP1-alpha phosphatase, a PP5 counter-screen; AID 2235; 0.9% of 320,000 active; P62136; purified PP1alpha, OMFP fluorescence; inhibition, % at 6.7 µM;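 active = inhibition above the mean inhibition of all tested compounds plus 3 SD, computed separately for each screening campaign, cut at about 15% in these data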
proCasp3 act: procaspase-3 (human) activation; P42574; recombinant procaspase-3 D3A, Ac-DEVD-pNA absorbance 405 nm; activation, % at 8.5 µM; 0.11% of 330,000 active;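 active = activation above the mean of all tested compounds plus 3 SD, cut at about 21% in these data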;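 also: 0% = DMSO alone and 100% = DMSO wells spiked with extra 5 µM PC-3 D3A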
Target sequence (P42574 whole entry D9A/D28A/D175A): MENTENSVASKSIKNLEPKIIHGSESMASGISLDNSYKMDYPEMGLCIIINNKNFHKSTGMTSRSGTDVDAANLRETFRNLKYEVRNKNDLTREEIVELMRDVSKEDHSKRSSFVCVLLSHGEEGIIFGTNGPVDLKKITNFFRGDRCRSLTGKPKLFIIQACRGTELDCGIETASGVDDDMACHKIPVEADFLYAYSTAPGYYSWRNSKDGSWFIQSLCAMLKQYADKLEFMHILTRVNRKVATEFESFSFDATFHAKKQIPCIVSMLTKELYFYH
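Assay system – Procaspase-3 D3A mutant · Benchmarks – DMSO low control, extra-enzyme high control · Technique – 405 nm absorbance of p-nitroaniline, reads at 0 and 120 min · Doses – 8.5 µM nominal · Measure – % activation between DMSO and enzyme-spiked controls · Also added – Ac-DEVD-pNA chromogenic peptide substrate · Schedule – 1 h compound preincubation, 2 h substrate hydrolysis at 25 °C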
proCasp7 act: counter-screen: procaspase-7 (human) activation. 0.093% of 330,000 active. recombinant procaspase-7, Ac-DEVD-pNA absorbance 405 nm; D23A/D198A/D206A triple mutant, cannot self-cleave; scale: DMSO 0, 5 µM enzyme 100. P55210. activation, % at 8.5 µM;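 active = percent activation above the screen-wide mean plus 3 SD, cut at about 25% in these data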
Target sequence (P55210 whole entry D23A/D198A/D206A): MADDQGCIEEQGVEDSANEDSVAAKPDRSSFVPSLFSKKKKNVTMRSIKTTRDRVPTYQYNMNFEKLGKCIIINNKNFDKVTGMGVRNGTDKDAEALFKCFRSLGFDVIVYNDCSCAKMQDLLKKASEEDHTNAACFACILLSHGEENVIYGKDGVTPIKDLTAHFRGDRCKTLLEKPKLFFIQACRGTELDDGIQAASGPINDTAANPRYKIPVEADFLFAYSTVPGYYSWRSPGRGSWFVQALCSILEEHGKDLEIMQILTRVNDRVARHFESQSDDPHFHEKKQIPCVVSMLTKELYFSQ
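Material: Procaspase-7 triple mutant (PC-7 D3A) | Quantity: 2 µM procaspase-7 mutant as dispensed | Reagent: DEVD-pNA substrate | Times: 1 h preincubation, 2 h reaction | Technique: 405 nm absorbance of p-nitroaniline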
PP1 inh confirm: confirmation of human PP1 phosphatase inhibitors; shares compounds with PP1 inh; purified PP1alpha, OMFP substrate fluorescence; inhibition, % at 6.7 µM; 52% of 1,900 active; AID 2358;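 active = mean PP1 inhibition above a set limit taken from the earlier primary screen, cut at about 15% in these data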
PP5 inh counter: counter-screen for PP1 inhibitors: human PP5 phosphatase inhibition; inhibition, % at 6.7 µM; purified PP5c, OMFP fluorescence; 4% of 1,900 active; AID 2360; shares compounds with PP1 inh;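 active = mean PP5 inhibition over triplicate wells above about 9.5% taken from the earlier PP1 screen, limit read from the data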
An asterisk follows results filed as active; nt = no result shown. An excerpt weighted towards active compounds, which were near 1.2% of everything screened.

SMILES | PP5 inh | PP1 inh | proCasp3 act | proCasp7 act | PP1 inh confirm | PP5 inh counter
COc1cnc(-c2ccccn2)nc1Oc1ccc(Cl)cc1 | 2 | 58* | -24 | 5 | 39* | -1
CN(C)/C=C1\C(=O)N(c2ccc([N+](=O)[O-])cc2)N=C1c1ccccc1 | 3 | 22* | -6 | 6 | 8 | 1
CCc1ccccc1NC(=O)CCS(=O)(=O)c1ccc(OC)cc1 | -2 | 37* | 2 | -2 | -2 | -5
Cc1ccc2c(CC(=O)NCC3(N4CCOCC4)CCCCC3)coc2c1C | 4 | 3 | 1 | -1 | nt | nt
Oc1cccc2ccc(/C=C/c3ccccc3Cl)nc12 | 1 | 19* | 10 | 6 | 11 | 0
CCSc1ccc(-c2nn(-c3ccccc3)cc2/C=C(/C#N)C(=O)NCCCOC)cc1 | 0 | -2 | -2 | -22 | nt | nt
COc1cc([N+](=O)[O-])ccc1NC(=O)C[n+]1ccccc1 | -1 | -2 | 0 | 4 | nt | nt
CC1CC1C(=O)OCC(=O)Nc1ccc(Cl)cn1 (stereo unspecified) | nt | nt | -2 | 3 | nt | nt
COc1ccc(CNCC(O)COc2ccc(C(C)(C)c3ccccc3)cc2)cc1 (stereo unspecified) | 3 | 24* | -5 | -7 | 12 | 3
O=C(COC(=O)c1cnccn1)NC1CCCc2ccccc21 (stereo unspecified) | nt | nt | 5 | 5 | nt | nt
O=C(Cc1csc(NC(=O)Nc2cccc(Cl)c2)n1)NC1CCCC1 | 4 | 36* | -1 | -1 | 42* | -1
CCCCN(CC)S(=O)(=O)c1ccc(C(=O)Nc2nnc(CSC)o2)cc1 | 2 | 29* | -4 | -11 | 20* | -1
COc1ccc(Cn2c(SCc3cc(C)ccc3C)nc3cc(OC)c(OC)cc3c2=N)cc1 | 5 | 23* | 7 | 0 | 6 | 3
O=C(c1ccccc1)N1CCN(C(=O)c2nn3c(C(F)(F)F)cc(-c4ccco4)nc3c2Br)CC1 | -2 | 19* | -24 | -33 | -3 | -3
N#C/C(=C/c1cn(-c2ccccc2)nc1-c1cccc(OCc2ccccc2)c1)C(=O)NCCCn1ccnc1 | 1 | 21* | -1 | -9 | 13 | 1
CCOc1cccc(/C=C/c2ccc3cccc(O)c3n2)c1O | 0 | 12 | nt | 1 | nt | nt
COC1=CC(=O)C(O)=C(CCCCCCC/C=C/CCCCCCCC2=C(O)C(=O)C=C(OC)C2=O)C1=O | 3 | 10 | 4 | -4 | nt | nt
CCn1c(SCC(=O)NCc2ccco2)nc2ccccc2c1=O | 0 | -2 | 10 | -6 | nt | nt
Cc1ccc(C(=O)NCCCN2CCOCC2)cc1Cl | -4 | 18* | 0 | -10 | -5 | -4
COC(=O)CCC(=O)OC1(C)C(=O)C2=CN(Cc3ccc(OC)cc3)C(c3ccc(OC)cc3)=CC2=C(Br)C1=O (stereo unspecified) | 4 | 9 | 1 | -11 | nt | nt
O=C(Nc1ccc(-c2nc3ncccc3o2)cc1)c1ccc(Br)o1 | -2 | 25* | -11 | 6 | 7 | -5
C=CCNC(=S)N1CCN(c2cc3c(cc2F)c(=O)c(C(=O)O)cn3CC)CC1 | 1 | 20* | -3 | 8 | 9 | -4
O=C(N/N=C/c1cc([N+](=O)[O-])cc([N+](=O)[O-])c1O)/C(=C\c1cccs1)NC(=O)c1ccccc1 | 1 | 21* | -1 | -2 | 30* | -3
CC(=O)Nc1ccc(NC(=O)CSc2ccc(-c3ccc4c(c3)OCO4)nn2)cc1 | -2 | 0 | -11 | -4 | nt | nt
COc1cc(/C=N/N=C(N)N)ccc1OCc1ccc(Cl)cc1 | 2 | 14 | -3 | 5 | nt | nt
SMILES | PP5 inh | PP1 inh | proCasp3 act | proCasp7 act | PP1 inh confirm | PP5 inh counter
COc1ccc(C(C(=O)NCc2ccccc2)N(C(=O)c2snc(C(N)=O)c2N)c2ccccc2OC)cc1OC (stereo unspecified) | 0 | 0 | 2 | 4 | nt | nt
COc1ccccc1COCC(O)CN1CCN(S(=O)(=O)c2cccc(F)c2)CC1 (stereo unspecified) | 2 | 4 | -5 | -11 | nt | nt
CCCCC[C@@H]1C=C(C(=O)O)[C@H](c2ccc(Br)cc2)N1S(=O)(=O)c1ccc(C)cc1 | nt | nt | 4 | 5 | nt | nt
COc1ccc(OC)c(-n2c(C)cc(C=O)c2C)c1 | 2 | -1 | 8 | 5 | nt | nt
COc1ccc(C(=O)COC(=O)c2nc3nccc(C)n3n2)cc1F | 1 | -2 | -6 | 5 | nt | nt
COc1cccc(CN2C(=O)C3CCCN3c3ccc(S(=O)(=O)N4CCOCC4)cc32)c1 (stereo unspecified) | 2 | 26* | -9 | -2 | 25* | 0
CCCCCCc1cc2cc(-c3nnc(-c4ccccc4OC)o3)c(=O)oc2cc1O | -4 | 20* | -37 | -13 | 2 | -13
O=C(Nc1nc(-c2ccccn2)cs1)c1ccc(Br)s1 | 4 | 31* | 1 | -11 | 17* | -2
O=C(CCS(=O)(=O)c1ccccc1)Nc1nc(-c2ccccn2)cs1 | 4 | 27* | -3 | -1 | 37* | 1
NNC(=O)c1cc(NS(=O)(=O)c2cccs2)cc(NS(=O)(=O)c2cccs2)c1 | nt | nt | 7 | 4 | nt | nt
O=C(NCCCCc1ccccc1)C12CN(Cc3ccccc3)CC1C(c1cccc([N+](=O)[O-])c1)=NO2 (stereo unspecified) | 2 | 24* | 2 | -8 | 7 | 0
CC(C(=O)N1CCc2ccccc21)n1cnc2c1c(=O)n(C)c(=O)n2C (stereo unspecified) | 0 | -3 | -5 | -2 | nt | nt
CCC(C)c1ccccc1N1CC(C(=O)Nc2ccc(N3CCOCC3)cc2)CC1=O (stereo unspecified) | 0 | 2 | 8 | -9 | nt | nt
CCCC(=O)NC(c1cccs1)c1cc([N+](=O)[O-])c2cccnc2c1O (stereo unspecified) | 3 | 18* | -17 | -33 | 16* | 6
O=C(C1CCN(S(=O)(=O)c2ccccc2F)CC1)N1CCN(Cc2ccc3c(c2)OCO3)CC1 | 1 | -2 | 8 | 5 | nt | nt
NCCCC[C@H]1CNC(=O)C(=O)N1CCCCC1CCCCC1 | 1 | -4 | 1 | -1 | nt | nt
COc1ccc(C(=O)N/N=C/c2ccc3cccc(O)c3n2)cc1 | -4 | 20* | -2 | 6 | 5 | 2
COc1ccc(-c2oc3c(OC)c(OC)c(OC)c(O)c3c(=O)c2OC)cc1OC | 2 | -2 | 3 | 7 | nt | nt
CC(=O)c1c(C)[nH]c(C(=O)COC(=O)c2cc(C)oc2C)c1C | 3 | -5 | 3 | -2 | nt | nt
CC(C)[C@H](Nc1ccc(C(F)(F)F)cc1[N+](=O)[O-])C(=O)O | 1 | 0 | 6 | -9 | nt | nt
Clc1ccc(C2=Nn3c(nnc3-c3n[nH]c4c3CCC4)SC2)cc1Cl | 2 | 23* | -4 | 0 | 28* | 3
Cc1nn(-c2ccccc2)c2[nH]c(=O)c(CNCc3ccc4c(c3)OCO4)cc12 | -2 | -3 | 0 | -5 | nt | nt
Cc1ccn2c(NC3CCCC3)c(-c3ccncc3)nc2c1 | 3 | -1 | -5 | -6 | nt | nt
